ChEMBL document CHEMBL2169831 (J Med Chem, 2011)
Active and inactive are the calls of the source. The rule behind the calls is not given here.

Assays:
Xenopus laevis [1] = species: Xenopus laevis; assay: Inhibition of Xenopus laevis oocyte CNGA1/CNGB1 assessed as inhibition of currents at +50 mV potential at 2 uM by patch-clamp method in presence of 100 uM cGMP
Outline: (§1)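 Heteromeric rod CNG channels from oocytes co-injected with CNGA1 and CNGB1 cRNA (33 ng:67 ng, 2:1), held at 16–18 °C and recorded 3–7 days later. Excised inside-out patches were stepped from 0 to −50 to +50 mV with sub-saturating cGMP (50 or 100 µM), with or without blocker. Currents without cGMP were subtracted and filtered at 300 Hz. Block was read at +50 mV.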

Xenopus laevis [2] = species: Xenopus laevis; assay: Inhibition of Xenopus laevis oocyte CNGA1/CNGB1 assessed as inhibition of cGMP-induced currents at +50 mV potential at 1 uM by patch-clamp method in presence of 50 uM cGMP; outline: as §1
Xenopus laevis [3] = species: Xenopus laevis; assay: Inhibition of Xenopus laevis oocyte CNGA1/CNGB1 assessed as inhibition of currents at +50 mV potential at 2 uM by patch-clamp method in presence of 50 uM cGMP; outline: as §1
[4] = Binding affinity to Xenopus laevis oocyte CNGA1/CNGB1 assessed as inhibition of 2 mM cGMP-induced currents at -50 mV potential at 5 uM by patch-clamp method; conditions: read-out: Kd(app)
Outline: (§2)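 Rod CNGA1 plus CNGB1 cRNA (2:1; 33 ng plus 67 ng) co-injected into stage IV–V Xenopus oocytes, held at 16–18 °C. Inside-out excised patches recorded 3–7 days after injection. Channels were maximally activated with 2 mM cGMP, and compound was added. Steps ran from 0 to −50 and +50 mV. Currents with no cGMP were subtracted, and KD was fitted to a single-site block equation (mean ± SD).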

[5] = Drug degradation in 0.1 M phosphate buffer at pH 7.4 assessed as human butyrylcholinestase-mediated compound hydrolysis rate at 50 uM during first 1 min by spectrophotometric analysis; conditions: pH 7.4, 1 min
[6] = Binding affinity to Xenopus laevis oocyte CNGA1/CNGB1 assessed as inhibition of 2 mM cGMP-induced currents at +50 mV potential at 5 uM by patch-clamp method; conditions: read-out: Kd(app); outline: as §2
Xenopus laevis [7] = species: Xenopus laevis; assay: Inhibition of Xenopus laevis oocyte CNGA1/CNGB1 assessed as inhibition of cGMP-induced currents at +50 mV potential at 1 uM by patch-clamp method in presence of 100 uM cGMP; outline: as §1

SMILES	inhibition (Xenopus laevis [1])	inhibition (Xenopus laevis [2])	inhibition (Xenopus laevis [3])	Kd [4] [µM]	Drug degradation [5] [nmol/min/mg]	Kd [6] [µM]	inhibition (Xenopus laevis [7])
CCCCCCCCNc1ccc(C(=O)OCCN(C)C)cc1	Active	Active	Active	2.4	213	1	Active
CCCCNc1ccc(C(=S)NCCN(C)C)cc1				3.9		0.6	
CCCCNc1ccc(C(=O)NCCN(C)C)cc1				28.6	8.4	4.4	
CCCCCCCCNc1ccc(C(=O)NCCN(C)C)cc1					1.2		
CCCCNc1ccc(C(=O)OCCN(C)C)cc1 [TETRACAINE]	Active	Active	Active		132		Active
CCCCCCCCNc1ccc(C(=S)NCCN(C)C)cc1				1.8		0.7	
